Results reported in ChEMBL document CHEMBL4266033, “Neolymphostin A Is a Covalent Phosphoinositide 3-Kinase (PI3K)/Mammalian Target of Rapamycin (mTOR) Dual Inhibitor That Employs an Unusual Electrophilic Vinylogous Ester” (J Med Chem, 2018).
The source made the active and inactive calls. The rule behind the calls is not given here.

How the values were obtained:
[1] = target: T1, Serine/threonine-protein kinase PLK4 (Homo sapiens) (UniProt O00444); test: Binding affinity to human PLK4 at 1 uM after 1 hr by KINOMEscan assay
T1 sequence (whole entry): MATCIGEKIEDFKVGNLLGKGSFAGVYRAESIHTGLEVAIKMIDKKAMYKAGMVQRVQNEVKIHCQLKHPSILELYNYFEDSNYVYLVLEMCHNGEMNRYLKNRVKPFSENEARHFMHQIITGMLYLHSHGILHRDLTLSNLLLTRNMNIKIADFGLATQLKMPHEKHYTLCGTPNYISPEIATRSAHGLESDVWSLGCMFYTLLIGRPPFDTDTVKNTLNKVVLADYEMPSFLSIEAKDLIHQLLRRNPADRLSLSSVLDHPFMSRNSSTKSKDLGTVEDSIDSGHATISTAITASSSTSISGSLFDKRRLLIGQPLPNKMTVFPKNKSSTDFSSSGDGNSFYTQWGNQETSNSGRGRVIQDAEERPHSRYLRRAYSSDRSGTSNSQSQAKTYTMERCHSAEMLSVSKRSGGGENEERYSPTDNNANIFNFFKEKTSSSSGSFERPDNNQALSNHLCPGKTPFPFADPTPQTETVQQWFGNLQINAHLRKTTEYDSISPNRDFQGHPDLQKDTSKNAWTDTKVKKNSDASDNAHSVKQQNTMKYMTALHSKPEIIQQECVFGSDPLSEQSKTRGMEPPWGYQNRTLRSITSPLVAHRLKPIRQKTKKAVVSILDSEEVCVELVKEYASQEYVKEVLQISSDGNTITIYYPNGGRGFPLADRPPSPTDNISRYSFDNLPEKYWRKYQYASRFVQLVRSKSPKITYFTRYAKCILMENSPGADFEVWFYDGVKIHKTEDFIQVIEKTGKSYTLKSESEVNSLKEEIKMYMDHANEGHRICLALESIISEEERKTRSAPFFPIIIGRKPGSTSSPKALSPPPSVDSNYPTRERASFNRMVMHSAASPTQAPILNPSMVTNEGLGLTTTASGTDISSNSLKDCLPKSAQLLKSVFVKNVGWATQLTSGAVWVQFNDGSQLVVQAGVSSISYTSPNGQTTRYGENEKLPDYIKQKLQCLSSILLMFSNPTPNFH

[2] = target: T2, Phosphatidylinositol 4,5-bisphosphate 3-kinase catalytic subunit gamma isoform (Homo sapiens, UniProt P48736); test: Binding affinity to human PI3Kgamma after 1 hr by KINOMEscan assay
T2 sequence (P48736 whole entry, canonical isoform): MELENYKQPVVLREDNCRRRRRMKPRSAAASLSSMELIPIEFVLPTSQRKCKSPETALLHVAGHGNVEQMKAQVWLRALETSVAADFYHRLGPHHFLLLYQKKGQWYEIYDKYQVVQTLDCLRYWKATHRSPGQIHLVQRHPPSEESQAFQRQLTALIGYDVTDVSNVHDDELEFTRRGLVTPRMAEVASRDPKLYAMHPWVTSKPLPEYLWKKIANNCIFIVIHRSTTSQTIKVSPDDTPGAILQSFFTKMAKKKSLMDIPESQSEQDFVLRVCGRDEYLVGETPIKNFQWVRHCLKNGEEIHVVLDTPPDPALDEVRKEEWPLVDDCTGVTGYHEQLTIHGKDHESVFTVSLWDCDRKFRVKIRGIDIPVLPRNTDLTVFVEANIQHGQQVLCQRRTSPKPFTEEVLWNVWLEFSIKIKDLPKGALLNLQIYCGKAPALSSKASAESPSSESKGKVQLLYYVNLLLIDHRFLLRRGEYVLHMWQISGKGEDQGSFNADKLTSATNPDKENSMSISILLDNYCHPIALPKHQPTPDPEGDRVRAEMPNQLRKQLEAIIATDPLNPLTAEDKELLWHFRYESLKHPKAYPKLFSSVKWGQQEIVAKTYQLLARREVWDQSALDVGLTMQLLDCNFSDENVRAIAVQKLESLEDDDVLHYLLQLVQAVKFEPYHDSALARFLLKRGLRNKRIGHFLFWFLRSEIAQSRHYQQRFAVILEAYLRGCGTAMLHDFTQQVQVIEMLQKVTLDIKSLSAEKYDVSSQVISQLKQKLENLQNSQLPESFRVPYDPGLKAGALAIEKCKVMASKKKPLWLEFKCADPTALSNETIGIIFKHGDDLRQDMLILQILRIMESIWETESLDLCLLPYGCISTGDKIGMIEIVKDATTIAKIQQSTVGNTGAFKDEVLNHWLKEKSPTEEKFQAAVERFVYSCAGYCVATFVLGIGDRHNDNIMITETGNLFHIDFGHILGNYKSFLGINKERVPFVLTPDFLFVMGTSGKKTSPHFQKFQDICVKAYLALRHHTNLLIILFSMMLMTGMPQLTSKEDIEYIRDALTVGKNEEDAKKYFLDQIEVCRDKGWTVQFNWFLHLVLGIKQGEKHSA

[3] = target: T2, Phosphatidylinositol 4,5-bisphosphate 3-kinase catalytic subunit gamma isoform; test: Binding affinity to human PI3Kgamma equilibrate for 1 hr followed by 30 fold dilution and re-equilibrate for 5 hrs by scan-kinetic platform assay
How it was run: (§1)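 scanKINETIC format on PI3Kα and PI3Kγ. […] Arm C: equilibrated 1 h. Arm B: equilibrated 1 h, diluted 30-fold, then re-equilibrated. Arm D: diluted immediately, then equilibrated. Kd compared with and without the dilution step to judge reversibility.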

[4] = target: T3, Phosphatidylinositol 4,5-bisphosphate 3-kinase catalytic subunit alpha isoform (Homo sapiens, UniProt P42336); test: Binding affinity to human PI3Kalpha equilibrate for 1 hr followed by 30 fold dilution and re-equilibrate for 5 hrs by scan-kinetic platform assay; how it was run: as §1
T3 sequence (P42336 whole entry, canonical isoform): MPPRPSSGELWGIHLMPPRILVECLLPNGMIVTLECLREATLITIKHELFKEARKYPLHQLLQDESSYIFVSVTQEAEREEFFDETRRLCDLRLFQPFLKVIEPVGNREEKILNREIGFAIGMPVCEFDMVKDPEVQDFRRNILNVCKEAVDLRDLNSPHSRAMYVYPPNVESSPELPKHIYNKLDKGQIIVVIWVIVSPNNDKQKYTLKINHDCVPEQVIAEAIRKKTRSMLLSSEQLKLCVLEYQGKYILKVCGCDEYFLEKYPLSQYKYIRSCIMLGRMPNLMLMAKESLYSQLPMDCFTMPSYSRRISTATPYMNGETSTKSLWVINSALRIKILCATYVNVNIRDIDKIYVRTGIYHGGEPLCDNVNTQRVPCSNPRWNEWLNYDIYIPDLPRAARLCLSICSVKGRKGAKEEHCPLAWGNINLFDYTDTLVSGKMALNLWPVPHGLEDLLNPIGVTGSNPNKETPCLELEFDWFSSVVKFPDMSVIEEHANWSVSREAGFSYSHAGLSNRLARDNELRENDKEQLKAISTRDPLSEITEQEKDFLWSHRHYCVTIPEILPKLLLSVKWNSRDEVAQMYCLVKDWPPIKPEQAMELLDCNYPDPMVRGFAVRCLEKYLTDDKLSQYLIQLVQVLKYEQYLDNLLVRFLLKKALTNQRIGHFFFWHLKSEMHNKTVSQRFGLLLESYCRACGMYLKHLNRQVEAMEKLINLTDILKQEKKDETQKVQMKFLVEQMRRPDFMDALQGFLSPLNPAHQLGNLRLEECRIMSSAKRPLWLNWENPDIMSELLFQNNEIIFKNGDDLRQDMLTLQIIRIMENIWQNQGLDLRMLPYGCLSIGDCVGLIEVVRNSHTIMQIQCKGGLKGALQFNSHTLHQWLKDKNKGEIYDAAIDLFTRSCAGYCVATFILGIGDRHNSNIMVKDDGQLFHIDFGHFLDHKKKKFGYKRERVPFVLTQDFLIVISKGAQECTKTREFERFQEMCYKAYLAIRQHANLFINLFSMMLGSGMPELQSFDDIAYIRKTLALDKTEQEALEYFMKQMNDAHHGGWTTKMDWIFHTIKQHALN

[5] = target: Phosphatidylinositol 4,5-bisphosphate 3-kinase catalytic subunit beta isoform (Homo sapiens, UniProt P42338); test: Binding affinity to human PI3Kbeta after 1 hr by KINOMEscan assay
[6] = target: T3, Phosphatidylinositol 4,5-bisphosphate 3-kinase catalytic subunit alpha isoform; test: Binding affinity to human PI3Kalpha equilibrate for 6 hrs by scan-kinetic platform assay; how it was run: as §1
[7] = system: Panel NCI-60 (60 carcinoma cell lines); test: Growth inhibition of human NCI60 cells after 48 hrs by sulforhodamine B assay; type: functional
How it was run: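 NCI 60-cell line panel (leukemia, NSCLC, colon, CNS, melanoma, ovarian, renal, prostate, breast). 5-point dose-response curves with top concentration 50 µM. GI50, TGI and LC50 were calculated from the curves.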

[8] = target: T4, PI3-kinase p110-alpha/p85-alpha (Homo sapiens) (UniProt P27986+P42336); test: Binding affinity to PI3Kalpha/p85alpha (unknown origin) assessed as covalent modification at Lys802 residue at 4 uM measured for 3/300 secs by hydrogen-deuterium exchange mass spectrometry; type: protein-complex assay
How it was run: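 PI3Kα (p110α/p85α) preincubated 30 min at 2 μM with 4 μM inhibitor or DMSO (5% final). Diluted to 0.4 μM in 50 μL for deuterium exchange at 3 s on ice and 300 s at 20 °C. Quenched with ice-cold 2 M guanidine-HCl/3% formic acid, then UPLC-TOF-MS. Peptide changes >5% and >0.4 Da with paired t-test p<0.01 taken as significant.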

[9] = target: Epidermal growth factor receptor (Homo sapiens) (UniProt P00533); test: Inhibition of EGFR in human HeLa cells assessed as reduction in EGF-stimulated ERK1/2 phosphorylation at T202/Y204 at 0.3 to 100 nM preincubated for 10 mins followed by EGF stimulation measured after 5 mins by Western blot analysis; type: cell-based
Epidermal growth factor receptor (Homo sapiens), sequence (P00533 whole entry, canonical isoform): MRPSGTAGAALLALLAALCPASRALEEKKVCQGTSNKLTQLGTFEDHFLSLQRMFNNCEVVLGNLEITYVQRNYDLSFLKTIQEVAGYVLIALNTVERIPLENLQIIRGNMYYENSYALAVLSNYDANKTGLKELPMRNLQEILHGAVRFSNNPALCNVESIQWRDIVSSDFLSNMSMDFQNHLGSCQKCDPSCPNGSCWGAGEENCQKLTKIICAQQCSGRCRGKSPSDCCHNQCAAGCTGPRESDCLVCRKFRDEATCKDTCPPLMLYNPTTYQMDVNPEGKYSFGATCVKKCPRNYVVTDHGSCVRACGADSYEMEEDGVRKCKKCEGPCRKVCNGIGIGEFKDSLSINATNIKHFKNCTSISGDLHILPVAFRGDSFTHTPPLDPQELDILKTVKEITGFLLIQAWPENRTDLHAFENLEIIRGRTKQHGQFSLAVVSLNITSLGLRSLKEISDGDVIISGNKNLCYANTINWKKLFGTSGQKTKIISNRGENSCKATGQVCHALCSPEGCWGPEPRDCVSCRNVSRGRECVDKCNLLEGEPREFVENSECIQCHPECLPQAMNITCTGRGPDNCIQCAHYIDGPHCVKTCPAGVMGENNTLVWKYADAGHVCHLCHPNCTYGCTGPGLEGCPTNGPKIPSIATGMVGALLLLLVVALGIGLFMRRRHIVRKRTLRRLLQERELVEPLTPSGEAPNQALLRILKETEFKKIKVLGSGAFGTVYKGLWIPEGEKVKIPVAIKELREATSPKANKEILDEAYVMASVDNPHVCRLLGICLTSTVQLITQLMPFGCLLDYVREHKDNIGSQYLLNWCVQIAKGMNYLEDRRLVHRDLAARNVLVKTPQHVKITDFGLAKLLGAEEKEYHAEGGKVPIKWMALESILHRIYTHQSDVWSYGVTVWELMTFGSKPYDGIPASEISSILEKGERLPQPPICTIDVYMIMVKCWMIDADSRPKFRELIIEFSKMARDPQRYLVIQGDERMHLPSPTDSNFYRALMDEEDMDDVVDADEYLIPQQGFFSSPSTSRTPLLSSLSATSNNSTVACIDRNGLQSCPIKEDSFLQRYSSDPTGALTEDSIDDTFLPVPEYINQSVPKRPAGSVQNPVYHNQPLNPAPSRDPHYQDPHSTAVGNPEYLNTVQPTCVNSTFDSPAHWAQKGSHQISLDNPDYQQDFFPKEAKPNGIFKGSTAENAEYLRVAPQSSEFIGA
How it was run: (§2)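 HeLa cells were serum-starved overnight, pretreated with compound for 10 min, then stimulated with 10 ng mL-1 EGF for 5 min. Lysis was in boiling SDS sample buffer, with protein quantified at 660 nm. Equal protein was resolved by SDS-PAGE and Western blotted for pEGFR Tyr1068, pAKT Ser473/Thr308, and pERK1/2 Thr202/Tyr204 with total proteins and GAPDH, detected by ECL.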

[10] = target: T2, Phosphatidylinositol 4,5-bisphosphate 3-kinase catalytic subunit gamma isoform; test: Binding affinity to human PI3Kgamma equilibrate for 6 hrs by scan-kinetic platform assay; how it was run: as §1
[11] = Inhibition of PI3K in human HeLa cells assessed as reduction in EGF-stimulated AKT phosphorylation at T308 preincubated for 10 mins followed by EGF stimulation measured after 5 mins by Western blot analysis; type: cell-based; how it was run: as §2
[12] = target: T4, PI3-kinase p110-alpha/p85-alpha (Homo sapiens); test: Binding affinity to PI3Kalpha/p85alpha (unknown origin) assessed as covalent modification at Lys802 residue at 4 uM after 2 mins by tandem MS/MS method; type: protein-complex assay
How it was run: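 Recombinant PI3Kα (p110α/p85α) at 2 μM mixed with 4 μM inhibitor in 10 mM HEPES pH 7.5, 100 mM NaCl, 5% DMSO. Timepoints quenched by unfolding in ice-cold 2 M guanidine-HCl/3% formic acid, snap-frozen in liquid N2, stored at −80 °C. Analysed by LC-MS/MS; mass shift of the modified peptide read out.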

[13] = target: Tyrosine-protein kinase Lck (Homo sapiens, UniProt P06239); test: Binding affinity to human LCK after 1 hr by KINOMEscan assay
Tyrosine-protein kinase Lck, sequence (P06239 whole entry): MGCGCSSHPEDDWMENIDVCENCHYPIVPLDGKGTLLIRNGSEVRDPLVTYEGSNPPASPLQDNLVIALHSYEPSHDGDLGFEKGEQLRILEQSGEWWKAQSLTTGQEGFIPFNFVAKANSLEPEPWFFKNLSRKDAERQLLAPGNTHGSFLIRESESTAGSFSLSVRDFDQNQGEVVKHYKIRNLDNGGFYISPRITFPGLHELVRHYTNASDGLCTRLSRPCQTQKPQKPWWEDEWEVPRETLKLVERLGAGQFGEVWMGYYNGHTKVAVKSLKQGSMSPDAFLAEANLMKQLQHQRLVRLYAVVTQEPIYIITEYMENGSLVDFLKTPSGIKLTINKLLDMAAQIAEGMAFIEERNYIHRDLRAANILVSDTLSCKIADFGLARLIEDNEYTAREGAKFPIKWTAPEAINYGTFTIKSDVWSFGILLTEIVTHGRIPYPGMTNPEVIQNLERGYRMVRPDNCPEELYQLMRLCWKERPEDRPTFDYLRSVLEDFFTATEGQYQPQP

[14] = target: Mitogen-activated protein kinase 10 (Homo sapiens) (UniProt P53779); test: Binding affinity to human JNK3 at 1 uM after 1 hr by KINOMEscan assay
Mitogen-activated protein kinase 10 (Homo sapiens), sequence (P53779 whole entry): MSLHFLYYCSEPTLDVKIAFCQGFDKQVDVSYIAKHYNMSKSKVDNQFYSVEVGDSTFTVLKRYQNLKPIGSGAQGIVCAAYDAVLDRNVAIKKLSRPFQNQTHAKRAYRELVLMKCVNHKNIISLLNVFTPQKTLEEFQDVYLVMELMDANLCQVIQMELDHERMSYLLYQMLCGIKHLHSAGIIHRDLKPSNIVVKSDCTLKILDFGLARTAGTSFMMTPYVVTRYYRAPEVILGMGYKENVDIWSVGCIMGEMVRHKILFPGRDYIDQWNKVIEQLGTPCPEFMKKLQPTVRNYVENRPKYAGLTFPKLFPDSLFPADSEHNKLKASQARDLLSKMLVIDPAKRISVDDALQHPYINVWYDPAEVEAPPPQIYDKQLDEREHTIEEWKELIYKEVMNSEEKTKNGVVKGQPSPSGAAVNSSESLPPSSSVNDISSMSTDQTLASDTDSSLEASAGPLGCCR

[15] = Inhibition of PI3K in human HeLa cells assessed as reduction in EGF-stimulated AKT phosphorylation at S473 preincubated for 10 mins followed by EGF stimulation measured after 5 mins by Western blot analysis; type: cell-based; how it was run: as §2
[16] = target: Epidermal growth factor receptor (Homo sapiens) (UniProt P00533); test: Inhibition of EGFR in human HeLa cells assessed as reduction in EGF-stimulated EGFR phosphorylation at 0.3 to 100 nM preincubated for 10 mins followed by EGF stimulation measured after 5 mins by Western blot analysis; type: cell-based; how it was run: as §2
[17] = target: T3, Phosphatidylinositol 4,5-bisphosphate 3-kinase catalytic subunit alpha isoform; test: Binding affinity to human PI3Kalpha after 1 hr by KINOMEscan assay

CO/C=C/C(=O)c1cc2c3c(c(N)cc(NC(=O)C(C)C)c3n1)N=C2
Activity [1]: Active
Kd [2]: 3.5 nM
Kd [3]: 4.4 to 7.3 nM
Kd [4]: 0.56 to 0.72 nM
Kd [5]: 5.7 nM
Kd [6]: 0.43 to 0.45 nM
GI50 [7]: 6 to 840 nM
Activity [8]: Active
inhibition [9]: inactive
Kd [10]: 1.9 to 2 nM
IC50 [11]: 3 nM
Activity [12]: Active
Kd [13]: 4600 nM
Activity [14]: Active
IC50 [15]: 3 nM
inhibition [16]: inactive
Kd [17]: 0.88 nM
